Assay outcomes: PubChem, several laboratories
PREPL inh: PREPL enzyme inhibitors, primary screen, biochemical, fluorescence polarization. Prolyl endopeptidase-like (Homo sapiens), Q4J6C6. recombinant PREPL, fluorescence polarization activity-based probe. inhibition, % at 5.96 µM. 320,000 tested, 0.68% active. AID 2751, 2010;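 further: 0% = enzyme with DMSO and 100% = wells lacking enzyme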
UBC9 SUMO inh: inhibitors of in vitro SUMOylation cascade, primary screen, biochemical, HTRF, uHTS; inhibition, % at 35 µM; AID 2006, 2009; HTRF SUMOylation assay, SAE1/SAE2 + UBC9; 290,000 tested, 0.36% active; SUMO-conjugating enzyme UBC9 (Homo sapiens), P63279; in the data active means inhibition above about 50%, passing the limit was not always enough
Target sequence (P63279 whole entry, looked up): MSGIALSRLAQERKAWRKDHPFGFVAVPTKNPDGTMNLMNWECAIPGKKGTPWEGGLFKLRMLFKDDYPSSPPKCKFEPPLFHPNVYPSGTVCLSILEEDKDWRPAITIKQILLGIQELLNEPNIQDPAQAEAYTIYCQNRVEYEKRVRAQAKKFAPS
RBBP9 inhibitor: human RBBP9 inhibitors, primary screen, biochemical, fluorescence polarization, FP-Rh probe, HTS. recombinant RBBP9. 220,000 tested, 0.2% active. inhibition, % at 7.94 µM. Serine hydrolase RBBP9 (Homo sapiens), O75884;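 active means inhibition above the campaign mean of all tested compounds plus 3 SD, cut at about 14% in these data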;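 further: plate controls were DMSO wells with RBBP9 for no effect and wells lacking RBBP9 protein for full effect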
Target sequence (O75884 whole entry, looked up): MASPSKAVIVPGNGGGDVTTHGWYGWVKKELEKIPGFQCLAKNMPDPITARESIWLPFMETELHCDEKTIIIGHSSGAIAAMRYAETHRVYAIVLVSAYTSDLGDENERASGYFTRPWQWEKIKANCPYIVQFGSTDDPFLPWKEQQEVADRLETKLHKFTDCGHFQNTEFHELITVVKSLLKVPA
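System: RBBP9 protein / Buffer or medium: Tris/NaCl buffer pH 8.0 with 0.1% Pluronic / Probe or stimulus: Serine-hydrolase probe FP-Rh, 375 nM pre-mixing / Dosing: 7.94 µM single dose, 0.794% DMSO / Times: enzyme-compound preincubation 30 min, then probe labeling 45 min, 25 °C / Technique: fluorescence polarization (mP), excitation 525 nm, emission 598 nm / Replication: singlicate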
Rin1-Abl PPI inh: inhibitors of Rin1-Abl protein binding, primary screen, biochemical, TR-FRET; AID 588664, 2011; Tyrosine-protein kinase ABL1 (Homo sapiens) + Ras and Rab interactor 1 (Homo sapiens), …; 360,000 tested, 0.4% active; inhibition, % at 7.35 µM; in the data active means inhibition above about 5%, passing the limit was not always enough
UBC13 inh: UBC13 polyubiquitin chain formation inhibitors, primary screen, biochemical, TR-FRET, uHTS; inhibition, % at 20 µM; Ubiquitin-conjugating enzyme E2 N (Homo sapiens), P61088; 330,000 tested, 0.47% active; in the data active means inhibition above about 45%, passing the limit was not always enough
ALR H2O2 inh: inhibitors of human ALR sulfhydryl oxidase, primary screen, biochemical, H2O2 detection, HRP-luminol luminescence, single point; FAD-linked sulfhydryl oxidase ALR (Homo sapiens), P55789; purified ALR, DTT oxidation; inhibition, % (concentration not given with the values); 290,000 tested, 3.8% active; AID 485317, 2010;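 active means mean replicate inhibition above about 79%, with every replicate also reaching it, limit read from the data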
Target sequence (P55789 whole entry, looked up): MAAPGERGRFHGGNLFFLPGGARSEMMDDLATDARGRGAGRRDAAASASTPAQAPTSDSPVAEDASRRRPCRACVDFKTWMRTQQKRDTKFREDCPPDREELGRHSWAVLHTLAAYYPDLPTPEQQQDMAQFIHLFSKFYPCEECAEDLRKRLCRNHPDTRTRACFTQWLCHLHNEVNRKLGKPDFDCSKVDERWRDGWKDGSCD
PREPL confirm: human PREPL enzyme inhibitors, confirmation, biochemical, fluorescence polarization; shares compounds with PREPL inh; recombinant PREPL, fluorescence polarization activity probe; inhibition, % at 5.96 µM; 2,000 tested, 67% active; AID 2803, 2010;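 further: 0% = protein with DMSO and 100% = wells lacking protein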
Active calls of the source: *; . = no result shown; + = active, no number. Sampled rows, rich in hits. Any-hit rate of the full collection: about 4.3%. Unless noted, no stated cut-off is given here; in the data, active means inhibition above about 43%; inactive means the rest.

SMILES	PREPL inh	UBC9 SUMO inh	RBBP9 inhibitor	Rin1-Abl PPI inh	UBC13 inh	ALR H2O2 inh	PREPL confirm
O=C1C=C(c2cc(F)ccc2F)C[C@@H](c2ccc(F)cc2)C1	-2.8	.	.	-2.5	-8.1	1.7	.
COc1ccc(C2CC(=O)Oc3c(C(CCN4CCCC(C)C4)c4ccc(N(C)C)cc4)c(OC)cc(OC)c32)cc1 (centres undefined)	44.3*	-24.0	.	0.8	34.8	9.3	60.4*
Cn1c(CNC(=O)CNC(=O)c2ccc(C(C)(C)C)cc2)cc(=O)n(C)c1=O	15.0	13.4	.	3.6	-3.0	-3.8	.
CCNS(=O)(=O)c1ccc(NC(=O)c2c(-c3ccccc3)noc2C)cc1	0.6	-15.4	1.5	0.9	6.5	-8.6	.
COc1cccc2sc(Nc3nc(-c4ccccn4)cs3)nc12	49.9*	-33.3	-2.9	-0.3	-0.7	-11.1	45.6*
COc1cc(C2NCCc3c2[nH]c2ccccc32)ccc1OC(C)C (centres undefined)	44.0*	16.4	0.2	.	15.3	1.0	40.8
Nc1nc(-c2ccccc2)c(N=Nc2ccccc2Cl)s1	61.4*	-37.8	12.2	4.7	-196.7	.	62.2*
O=C1c2cccc3c([N+](=O)[O-])ccc(c23)C(=O)N1c1ccccn1	4.4	23.4	5.0	-6.2	-85.8	31.0	.
CCN(Cc1ccccc1)C(=O)CCS(=O)(=O)c1ccc2c(c1)n(C)c(=O)c(=O)n2C	11.9	12.0	.	0.2	1.7	-3.6	.
C[C@H](CO)N1C[C@H](C)[C@@H](CN(C)C(=O)Nc2ccc(C(F)(F)F)cc2)Oc2ccc(NS(=O)(=O)c3cn(C)cn3)cc2C1=O	47.2*	.	.	3.5	8.2	7.4	38.3
COc1ccc(S(=O)(=O)NCCOc2cccc3cccnc23)cc1OC	.	13.8	-2.8	-0.2	4.4	.	.
COc1cc(NC(=O)CN2CCN(c3ccccc3F)CC2)c(C)cc1[N+](=O)[O-]	54.5*	19.8	1.0	2.1	-10.4	-11.6	69.0*
O=[N+]([O-])c1ccc(C(O)CN=Cc2ccc(O)cc2O)cc1 (centres undefined)	48.5*	3.7	-5.0	-0.7	-0.9	-6.6	10.8
O=C(O[C@H]1[C@H](Oc2ccccc2COC(=O)C2(O)C=CCCC2=O)O[C@H](CO)[C@@H](O)[C@@H]1O)c1ccccc1 (some centres undefined)	9.5	.	.	.	-2.5	3.8	.
COc1ccc(-c2cn(Cc3ccc(C(N)=O)cc3)c(CCN)n2)cc1	46.1*	.	.	-2.3	0.1	-16.4	41.3
CCOC(=O)N1CCC(NC(=O)C2CCN(C(=O)c3cc4oc(C)cc4n3Cc3c(F)cccc3Cl)CC2)CC1	54.9*	6.3	-0.9	-0.9	7.6	-10.8	52.4*
CC(=O)c1ccccc1NC(=O)COC(=O)CN1C(=O)C2CCCCC2C1=O (centres undefined)	14.8	.	.	4.8	4.3	.	.
CCN(CC(=O)Nc1ccc(NC(C)=O)cc1)C(=O)/C=C/c1ccc([N+](=O)[O-])cc1	-5.4	.	.	-2.5	-2.1	-8.4	.
Cc1ccc2c(c1)c(C)cc[n+]2Cc1ccccc1	49.7*	4.1	-1.2	-7.0	13.7	-6.0	29.0
Nc1nc2ccccc2n1S(=O)(=O)c1ccc(Cl)cc1	.	.	.	3.3	.	.	.
CCc1ccccc1Nc1nc(N)nc(CSc2nnnn2C)n1	-4.6	-5.9	3.2	0.6	13.0	-11.0	.
O=C(O)CN1C(=O)NC2NC(=O)NC21 (centres undefined)	-6.0	17.7	-5.0	1.0	-3.0	3.0	.
CC(C)(C)[C@@H]1COC(=O)[C@@H](Cc2ccc(F)cc2)CC/C=C\C[C@@H](CC(=O)N(CCO)Cc2ccccc2)C(=O)N1	54.7*	.	.	-0.5	5.7	1.3	49.8*
CCN(CC(=O)Nc1ccc2c(c1)OCCO2)C(=O)/C=C/c1cc(Br)ccc1OC	.	.	.	-1.5	.	.	.
CC(=O)Nc1ccc(NC(=O)Cn2c(=O)n(-c3ccc(C)cc3)c(=O)c3oc4ccccc4c32)cc1	6.1	21.4	-11.0	-0.2	-1.8	1.8	.
SMILES	PREPL inh	UBC9 SUMO inh	RBBP9 inhibitor	Rin1-Abl PPI inh	UBC13 inh	ALR H2O2 inh	PREPL confirm
COc1ccc(N2CCN(c3cc(C)nc4ccc(OC)cc34)CC2)cc1	43.3*	-8.6	.	-3.5	-8.1	.	50.4*
O=C(CN1CCNCC1)N1CCOCC1	.	.	.	-0.4	.	.	.
Cc1ccc(Nc2c(-c3ccccn3)nc3ccc(C)cn23)cc1	63.0*	-66.2	-2.5	0.3	21.6	44.4	68.7*
COc1cccc(/C=N/Nc2ccc([N+](=O)[O-])cn2)c1O	56.1*	-58.0	.	-0.1	-61.8	-5.6	18.3
O=C(O)CCC(=O)N1CCN(c2ccccn2)CC1	44.5*	8.2	-0.2	3.2	2.5	-1.1	2.9
CC(C)n1cc2c(N)ncnc2n1	.	.	.	-0.2	.	.	.
Cc1ccc2c(c1)c1c(n2CC(O)CN2CCCCCC2)CCCC1 (centres undefined)	44.7*	-1.8	.	0.0	11.4	26.8	42.0
O=C(C[C@H]1C/C=C\C[C@@H](Cc2ccc(F)cc2)C(=O)OC[C@H]2CCCN2C1=O)N[C@@H](CO)Cc1ccccc1	60.2*	.	.	3.9	20.0	0.0	51.2*
C=CCN(CC=C)C(=O)COn1nnc2ccc(S(=O)(=O)N3CCOCC3)cc21	7.0	.	.	2.7	-0.5	1.1	.
COc1cc(CC(=O)OCC(=O)NCCc2ccc(S(N)(=O)=O)cc2)cc(OC)c1OC	6.3	.	.	1.1	6.1	.	.
CS(=O)(=O)c1ccc(Cl)c(NC(=O)c2cc(S(=O)(=O)N3CCOCC3)ccc2N2CCCC2)c1	-1.8	.	.	1.5	-9.1	.	.
Cc1cc(Cl)c(OCCCN(C)C)c(Br)c1	-18.5	-9.3	-8.7	-0.2	-8.3	.	.
Cc1cc(N2C3CCC2CC(O)(c2ccc(F)cc2)C3)nc(-c2ccccc2)n1 (centres undefined)	-21.7	9.3	-9.8	2.6	2.4	-4.0	.
